Compound activity from PubChem BioAssay.
MT1-MMP act inh: MT1-MMP (human) activation inhibition; AID 651647; GFP/RFP ratio change, % at 20 µM; HT1080 RFP-PRO-GFP cells, GFP/RFP ratio fluorescence, overnight; percent of plate control window, DMSO zero; P50281; 0.061% of 360,000 active;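 active means GFP/RFP ratio change of at least 30% with cell ATP level not reduced by more than half and red fluorescence within 50% of control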
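Test system: HT1080 cells expressing an RFP-PRO-GFP fluorescent reporter construct / Compound dosing: single-point 20 µM compound, 1% DMSO / Schedule: cells overnight before dosing, compound overnight, 37 °C, 5% CO2 / Evaluation: GFP/RFP fluorescence ratio / Control set: DMSO and RFP-L50D-GFP cell wells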
DAGLB inh: diacylglycerol lipase beta (human) inhibition; Q8NCG7; HEK293T DAGLB membrane lysate, EnzChek fluorogenic substrate; inhibition, % at 5.17 µM; 0.059% of 340,000 active; in the data active means inhibition above about 34%;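 further: 0% = enzyme with vehicle and 100% = wells lacking enzyme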
FGF22 binding: FGF22 (human) thermal shift binding | Q9HCT0 | recombinant FGF22 thermal shift, SYPRO orange fluorescence; percent of sucrose octasulfate shift, DMSO zero | activity (Tm shift, normalised), % at 9.99 µM | 1.5% of 340,000 active;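 active means mean Tm shift, scaled 0 neutral to 100 positive control, at about 1.3% or above, every replicate too, limit read from the data; inconclusive means no clear call, values can overlap the other calls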
Target sequence (Q9HCT0 whole entry, looked up): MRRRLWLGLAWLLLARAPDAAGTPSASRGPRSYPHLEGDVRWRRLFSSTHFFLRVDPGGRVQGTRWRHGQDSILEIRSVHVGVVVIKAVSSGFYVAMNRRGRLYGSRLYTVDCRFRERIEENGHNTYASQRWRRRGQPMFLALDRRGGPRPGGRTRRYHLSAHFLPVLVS
ABCB6 inh MLPCN: human ABCB6 transporter inhibition | Q9NP58 | K562-ABCB6 porphyrin accumulation, flow cytometry, 1 h; hits give low values | fluorescence ratio to DMSO, % at 10 µM | 0.19% of 360,000 active;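 active means fluorescence ratio to DMSO below 75%, the collection mean minus 3 SD; inconclusive means too few cells collected in the well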;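 further: signal is porphyrin accumulated inside mitochondria; 100% equals median channel fluorescence of DMSO control wells; lower ratio means ABCB6 inhibition with less porphyrin fluorescence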
Granule exo inh: lytic granule exocytosis inhibition; AID 651702; TALL-104 LAMP-1 surface exposure, flow cytometry; cells stimulated with thapsigargin and PMA; 0.66% of 360,000 active; inhibition, % at 10 µM;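 active means inhibition above about 55%, limit read from the data; inconclusive means no clear call, values can overlap the other calls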
VLA-4 inh: inhibition in a human VLA-4 binding assay; 0.2% of 330,000 active; VLA-4 expressing cells, ligand binding flow cytometry; AID 2557; P13612; inhibition, % (about 7 µM as worked out from the volumes in the protocol); in the data active means inhibition above about 50%
Starred values were filed as active, the others as inactive; i = inactive; ? = inconclusive; . = no result shown. The list is not random: actives were taken first. Their share in the collection is about 2%.

SMILES	MT1-MMP act inh	DAGLB inh	FGF22 binding	ABCB6 inh MLPCN	Granule exo inh	VLA-4 inh
Clc1ccc(/C=N/Nc2ccccn2)cc1	2	2	0	97	-2	11
COc1ccc(-n2c(SCC(N)=O)nc3sc4c(c3c2=O)CCC4)cc1	-3	0	43*	100	-8	-2
CN(C)S(=O)(=O)c1ccc(-c2csc(N/N=C/c3ccco3)n2)cc1	-11	7	0	91	102*	0
CCN1/C(=C/C=C/C=C/c2sc3ccccc3[n+]2CC)Sc2ccccc21	.	.	.	.	.	i
COc1ccc(Cc2noc(CN3CCN(Cc4csc(C)n4)CC3)n2)cc1OC	1	-2	.	93	0	3
COCCCNC1=C(Cl)C(=O)c2ccccc2C1=O	0	5	0	98	56*	0
COc1ccc(NC(=O)N(C)C[C@H]2Oc3cc(-c4ccc(C)cc4)ccc3S(=O)(=O)N([C@H](C)CO)C[C@H]2C)cc1	.	.	1.7*	.	.	.
Nc1ccccc1SCc1ccccc1	1	-3	43*	99	0	6
Cc1cccc(-c2c3c(=O)n(C)c(=O)n(C)c3cn2-c2ccccc2O)c1	5	2	.	122	1	9
COC(=O)[C@]1(Cc2ccccc2)N[C@H](CN(C)C(=O)c2ccc(C)cc2)[C@@H]2C(=O)N(C)C(=O)[C@@H]21	1	-2	43*	99	-2	-9
O=C(/C=C/c1ccc(O)cc1)c1ccccc1	7	-2	1.3*	96	15	4
Cc1ccc(Nc2nc(N/N=C/c3c[nH]c4ccccc34)nc(N3CCOCC3)n2)cc1	3	1	0	91	63*	21
CC(=O)Nc1ccc(S(=O)(=O)Nc2nc3cc4c(cc3nc2Cl)OCCO4)cc1	-7	0	0	93	0	8
C[C@H](CO)N1C[C@H](C)[C@@H](CN(C)S(C)(=O)=O)Oc2c(NC(=O)c3nc4ccccc4s3)cccc2C1=O	.	.	0	.	.	.
O=C(Nc1cccc2cccnc12)c1ccccc1Cl	1	.	0	93	0	12
CO[C@H]1CN(C)C(=O)c2ccc(NS(=O)(=O)c3ccccc3)cc2OC[C@@H](C)NC[C@H]1C	.	.	1	.	.	.
O=C1S/C(=C\c2ccc(O)c([N+](=O)[O-])c2)C(=O)N1Cc1cccc([N+](=O)[O-])c1	6	.	0	95	12	11
Cc1ccc(C(=O)N/C(=C\c2ccc([N+](=O)[O-])cc2)C(=O)NCCc2ccccc2)cc1	3	0	.	71*	0	2
CC1CCCC(NC(=O)COC(=O)[C@@H](NC(=O)c2ccco2)C(C)C)C1C (stereo not given in full)	0	2	45*	96	-1	-5
C[C@H](CO)N1C[C@H](C)[C@@H](CN(C)C(=O)Cc2ccccc2)Oc2cc(C#CC3(O)CCCC3)ccc2S1(=O)=O	.	.	0	.	.	.
CO[C@@H]1CN(C)C(=O)c2cc(NC(=O)NC(C)C)ccc2OC[C@H](C)N(Cc2ccc(-c3ccccn3)cc2)C[C@@H]1C	.	.	0	.	.	.
Cc1ccccc1N=C1Nc2ccccc2N[C@]12C[C@H]1CCC(=O)N3CC[C@@H](C2)[C@@H]13	0	2	0	99	58*	.
CSc1ncccc1C(=O)OC(C)C(=O)Nc1ccc2c(c1)OCCO2 (stereo not given)	7	-5	0	93	3	.
O=C1CC(c2cccc(F)c2)c2c(c3ccccc3[nH]c2=O)O1 (stereo not given)	1	0	43*	105	-1	3
CCOC(=O)C1(Cc2ccc(Cl)cc2)CCN(Cc2nccn2CC)CC1	-4	-3	.	100	-8	5
SMILES	MT1-MMP act inh	DAGLB inh	FGF22 binding	ABCB6 inh MLPCN	Granule exo inh	VLA-4 inh
Cc1nc(-c2ccc(C(=O)Nc3ccc(F)cc3)cc2)cs1	5	-1	43*	95	1	8
COc1ccc(C(=O)C2CCCN(C(=O)COc3ccc(C(C)=O)cc3)C2)cc1F (stereo not given)	5	-2	44*	100	-4	-8
CC(C)(C)NC(=O)NC(=O)CN1CCN(C(c2ccccc2)c2ccccc2)CC1	-9	-5	43*	99	-2	16
COc1ccc(C(=O)/C=C/c2ccc(O)cc2)cc1	5	-3	2.7*	95	-3	-2
Oc1c(Cl)cc(Cl)cc1/C=C/c1ccc2cccc(O)c2n1	-96	-3	0	144	1	-45
COc1cc(C2c3[nH]c4ccccc4c3CCN2Cc2cn(C)nc2C)ccc1F (stereo not given)	-7	-2	0	99	1	1
O=C(NCCCN1CCCC1=O)C1CCN(S(=O)(=O)c2cccc(C(F)(F)F)c2)CC1	1	-1	0	103	0	15
Cc1ccc(-c2ccc(/C=C3\SC(N4CCOCC4)=NC3=O)o2)cc1	-17	-2	.	110	60*	0
CC(/C=C/c1ccc(O)cc1)=NNc1ccccc1	-3	2	1	99	59*	.
CCOc1ncccc1C(=O)Nc1ccc(F)c(F)c1	-3	-7	43*	92	-1	25
COc1ccc2c(c1OC)C(=O)N(c1ccc(O)cc1)C2=O	2	2	43*	99	0	5
O=C(C1CCCCC1)N1CC2(C1)[C@H](c1ccccc1)[C@H](CO)N2Cc1cncnc1	.	.	0	.	.	.
COC(=O)[C@@]12C[C@@H](CC(=O)NCc3ccccc3)C(=O)N(Cc3cccc4ccccc34)C1=CCC(C)(C)C2	-12	.	20*	.	7	.
COc1cc(-c2cc(-c3ccc(F)cc3)nc(N)c2C#N)ccc1O	2	-3	43*	97	1	-20
CC(C)c1ccccc1NC(=S)NC(C)c1ccccc1 (stereo not given)	0	-2	44*	103	2	1
O=C(C[C@H]1C[C@@H]2c3cc(NS(=O)(=O)c4ccc(F)cc4)ccc3O[C@@H]2[C@@H](CO)O1)NCc1ccncc1	.	.	0	.	.	.
OCC1CCCN(C2CCN(Cc3nc(Cc4cccc(C(F)(F)F)c4)no3)CC2)C1 (stereo not given)	-5	2	43*	101	1	-2
Cc1nn(C)c(C)c1CNC(=O)Nc1cccc(Cl)c1	0	-2	43*	101	1	14
COC(=O)c1c(C)c2c(C)cc3ccccn3c-2c1C(=O)OC	-27	0	.	107	-2	8
